Results reported in publication PMC5693369 (Nature chemical biology, 2017).
pIC50: −log10 of the molar value.

Columns and labels:
[1] = molecular target: recombinant cyclin C–CDK19 (Homo sapiens, UniProt Q9BWU1); experiment: CDK19 radiometric filter-binding kinase activity assay; format: biochemical; conditions: read-out: inhibition of kinase activity of cyclin C–CDK19, IC50
How it was run: (§1)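 Purified recombinant cyclin C–CDK8 or cyclin C–CDK19 incubated with a dilution series of test compound. Activity measured by radiometric filter binding as [γ-32P] transfer from ATP to recombinant RBER-IRStide substrate, relative to DMSO (1%) control. IC50 estimated by 4-parameter nonlinear regression.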

[2] = molecular target: human cyclin C–CDK8 complex (Homo sapiens, UniProt P49336); experiment: Cyclin C-CDK8 LanthaScreen binding assay; conditions: read-out: binding to cyclin C–CDK8, half-maximal inhibitory concentration (IC50)
How it was run: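 Human cyclin C–CDK8 complex in a LanthaScreen binding format. Binding expressed as percent displacement of a dye-labelled probe from the CDK8 kinase domain.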

PI3KC2A = PI3KC2A (Homo sapiens, UniProt O00443); experiment: Kinase profiling, PI3KC2A; format: binding; conditions: both kinase profiling formats
How it was run: (§2)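 Test compound screened at 1 μM against 414 kinases (LanthaScreen Eu binding, Adapta or Z-LYTE), scored as percent probe displacement or residual activity versus DMSO (0.5%). Also screened at 10 μM against 395 kinases by KINOMEscan active-site competitive binding, scored as percent displacement of a catalytic-site probe versus DMSO (0.5%).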

[3] = system: bone-marrow-derived dendritic cells (BMDCs); experiment: IL-10 release, cytokines and viability in zymosan A-stimulated BMDCs; format: cell-based, mouse
[4] = system: bone-marrow-derived dendritic cells (BMDCs); experiment: Cytokine production in R848-stimulated BMDCs; format: cell-based, mouse; conditions: for IL-10 upregulation in Ccnc Δ/Δ BMDCs: BMDCs lacking cyclin C; for IL-10 upregulation in Ccnc Δ/Δ BMDCs / IL-10 upregulation in Ccnc f/f BMDCs: R848; for IL-10 production: BMDCs, R848 stimulation; for IL-10 upregulation in Ccnc f/f BMDCs: control BMDCs
How it was run: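 BMDCs from C57BL/6 bone marrow, pretreated 24 h with test compound or DMSO (0.5%), then given R848 (2 μg/mL) or zymosan A (4 μg/mL) for 18 h; some sets co-treated with T-5224 (100 μM). Cyclin C-deleted cells came from Ccnc f/f × Mx1-Cre mice given poly(I:C) 2.5 μg g−1 i.p. every other day for 3 d, with bone marrow taken 10 d later and deletion confirmed by PCR. Clarified medium assayed by cytometric bead array. n = 3–4 biological replicates; EC50 by 4-parameter regression.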

[5] = system: mouse bone-marrow-derived macrophages (BMDMs); experiment: IL-10 production in activated BMDMs; format: cell-based; conditions: BMDMs activated with zymosan A or R848
How it was run: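 Bone-marrow macrophages from C57BL/6 mice, treated 24 h with test compound or DMSO (0.5%), then stimulated 18 h with R848 (2 μg/mL) or zymosan A (4 μg/mL). IL-10 measured in culture medium.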

Il10 mRNA = Il10 mRNA levels after R848 stimulation; format: cell-based, mouse; conditions: pretreatment, then R848 / microbial stimulation
PI3KCG = PI3KCG (Homo sapiens, UniProt P48736); experiment: Kinase profiling, PI3KCG; format: binding; conditions: both kinase profiling formats
How it was run: as §2

[6] = system: human, monocyte-derived DCs; experiment: IL-10 production in R848-stimulated human DCs; format: cell-based; conditions: human DCs from two independent donors, R848 stimulation
How it was run: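 CD14+ monocytes enriched from healthy-donor buffy coats and cultured to DCs. On day 7, cells scraped and plated at 30,000/well, treated with a concentration series of test compound or DMSO (0.5%), then stimulated 18 h with R848 (2 μg/mL). Medium stored at −80 °C before IL-10 detection. n = 3 biological replicates per donor; two independent experiments.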

NF-κB = experiment: TF-seq pathway reporter assay in BMDMs, NF-κB; format: cell-based, mouse; conditions: all stimuli tested
How it was run: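 Bone-marrow macrophages grown in DMEM with 30% FBS and 10% L929-conditioned medium, transduced on day 4 with a pooled lentiviral sequencing-based reporter library, then frozen and thawed. Cells plated at 100,000/well and pretreated 24 h at 37 °C with test compound (0.1 or 5 μM) or DMSO (0.5%). Stimulated up to 3 h with a ten-ligand panel or Sendai virus (MOI 10). Reporter transcripts counted as unique tagged molecules by sequencing.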

STAT1 = STAT1 phosphorylation in IFNγ-stimulated BMDCs; format: cell-based, mouse; conditions: BMDCs pre-incubated with compound
How it was run: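 BMDCs pre-incubated with test compound, then stimulated with recombinant murine IFNγ. Cells lysed in Tris pH 7.4 buffer with phosphatase and protease inhibitors, 1% Triton X-100 and 0.2% SDS; lysate clarified at 14,000 × g. 10–20 μg protein run on SDS–PAGE and blotted to PVDF. Probed for total STAT1 and p-STAT1 Tyr701 (1/1,000), β-actin; chemiluminescent detection.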

STAT1–STAT2 = experiment: TF-seq pathway reporter assay in BMDMs, STAT1–STAT2; format: cell-based, mouse; conditions: ~2 h after stimulation
[7] = molecular target: T1, recombinant cyclin C–CDK8 (Homo sapiens, UniProt P49336); experiment: CDK8 radiometric filter-binding kinase activity assay; format: biochemical; conditions: read-out: inhibition of kinase activity of cyclin C–CDK8, IC50
How it was run: as §1

[8] = molecular target: T1, recombinant cyclin C–CDK8; experiment: CDK8–c-Jun in vitro kinase reaction; format: biochemical; conditions: in vitro kinase reaction with recombinant c-Jun
How it was run: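 60 ng recombinant cyclin C–CDK8 and 60 ng recombinant human c-Jun pre-incubated 15 min with a dilution series of test compound. Reaction started with 20 μM ATP and run 30 min at 30 °C in 60 mM HEPES pH 7.5, 3 mM MgCl2, 3 mM MnCl2, 1.2 mM DTT, then EDTA-quenched. Read by SDS–PAGE and immunoblot for phospho-c-Jun Ser243; two independent experiments.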

c-Jun = c-Jun phosphorylation in R848-activated BMDCs; format: cell-based, mouse; conditions: dCA pretreatment (100 nM; 18 h)
How it was run: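 BMDCs pretreated with test compound, then activated with R848 for a time course. Lysates (10–20 μg protein) separated by SDS–PAGE, transferred to PVDF and immunoblotted for phospho-c-Jun Ser243 (1/1000) with chemiluminescent detection. Two independent experiments.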

T1 sequence (P49336 whole entry): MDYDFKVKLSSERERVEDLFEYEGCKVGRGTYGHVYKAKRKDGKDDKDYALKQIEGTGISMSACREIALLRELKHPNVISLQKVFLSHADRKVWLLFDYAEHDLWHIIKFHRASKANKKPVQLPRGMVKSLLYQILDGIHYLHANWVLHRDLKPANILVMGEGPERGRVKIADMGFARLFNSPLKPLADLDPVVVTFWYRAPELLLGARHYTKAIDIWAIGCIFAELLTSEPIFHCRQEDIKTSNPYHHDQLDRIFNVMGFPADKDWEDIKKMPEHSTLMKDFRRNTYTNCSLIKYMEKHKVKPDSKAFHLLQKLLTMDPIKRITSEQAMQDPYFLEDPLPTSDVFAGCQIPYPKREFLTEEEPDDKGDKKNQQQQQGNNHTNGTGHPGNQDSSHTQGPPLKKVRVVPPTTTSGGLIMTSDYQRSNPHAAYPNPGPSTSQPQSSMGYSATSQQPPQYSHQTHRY
T1 sequence (P24863 whole entry partner): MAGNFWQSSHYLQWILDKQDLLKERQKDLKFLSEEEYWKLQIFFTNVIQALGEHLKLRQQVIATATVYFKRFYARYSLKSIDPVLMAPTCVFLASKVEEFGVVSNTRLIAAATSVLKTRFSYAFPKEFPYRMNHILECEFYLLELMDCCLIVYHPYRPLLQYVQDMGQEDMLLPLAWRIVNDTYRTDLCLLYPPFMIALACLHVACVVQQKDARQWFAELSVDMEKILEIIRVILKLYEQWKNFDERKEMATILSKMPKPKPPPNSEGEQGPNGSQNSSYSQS
Sequence of PI3KC2A (O00443 whole entry): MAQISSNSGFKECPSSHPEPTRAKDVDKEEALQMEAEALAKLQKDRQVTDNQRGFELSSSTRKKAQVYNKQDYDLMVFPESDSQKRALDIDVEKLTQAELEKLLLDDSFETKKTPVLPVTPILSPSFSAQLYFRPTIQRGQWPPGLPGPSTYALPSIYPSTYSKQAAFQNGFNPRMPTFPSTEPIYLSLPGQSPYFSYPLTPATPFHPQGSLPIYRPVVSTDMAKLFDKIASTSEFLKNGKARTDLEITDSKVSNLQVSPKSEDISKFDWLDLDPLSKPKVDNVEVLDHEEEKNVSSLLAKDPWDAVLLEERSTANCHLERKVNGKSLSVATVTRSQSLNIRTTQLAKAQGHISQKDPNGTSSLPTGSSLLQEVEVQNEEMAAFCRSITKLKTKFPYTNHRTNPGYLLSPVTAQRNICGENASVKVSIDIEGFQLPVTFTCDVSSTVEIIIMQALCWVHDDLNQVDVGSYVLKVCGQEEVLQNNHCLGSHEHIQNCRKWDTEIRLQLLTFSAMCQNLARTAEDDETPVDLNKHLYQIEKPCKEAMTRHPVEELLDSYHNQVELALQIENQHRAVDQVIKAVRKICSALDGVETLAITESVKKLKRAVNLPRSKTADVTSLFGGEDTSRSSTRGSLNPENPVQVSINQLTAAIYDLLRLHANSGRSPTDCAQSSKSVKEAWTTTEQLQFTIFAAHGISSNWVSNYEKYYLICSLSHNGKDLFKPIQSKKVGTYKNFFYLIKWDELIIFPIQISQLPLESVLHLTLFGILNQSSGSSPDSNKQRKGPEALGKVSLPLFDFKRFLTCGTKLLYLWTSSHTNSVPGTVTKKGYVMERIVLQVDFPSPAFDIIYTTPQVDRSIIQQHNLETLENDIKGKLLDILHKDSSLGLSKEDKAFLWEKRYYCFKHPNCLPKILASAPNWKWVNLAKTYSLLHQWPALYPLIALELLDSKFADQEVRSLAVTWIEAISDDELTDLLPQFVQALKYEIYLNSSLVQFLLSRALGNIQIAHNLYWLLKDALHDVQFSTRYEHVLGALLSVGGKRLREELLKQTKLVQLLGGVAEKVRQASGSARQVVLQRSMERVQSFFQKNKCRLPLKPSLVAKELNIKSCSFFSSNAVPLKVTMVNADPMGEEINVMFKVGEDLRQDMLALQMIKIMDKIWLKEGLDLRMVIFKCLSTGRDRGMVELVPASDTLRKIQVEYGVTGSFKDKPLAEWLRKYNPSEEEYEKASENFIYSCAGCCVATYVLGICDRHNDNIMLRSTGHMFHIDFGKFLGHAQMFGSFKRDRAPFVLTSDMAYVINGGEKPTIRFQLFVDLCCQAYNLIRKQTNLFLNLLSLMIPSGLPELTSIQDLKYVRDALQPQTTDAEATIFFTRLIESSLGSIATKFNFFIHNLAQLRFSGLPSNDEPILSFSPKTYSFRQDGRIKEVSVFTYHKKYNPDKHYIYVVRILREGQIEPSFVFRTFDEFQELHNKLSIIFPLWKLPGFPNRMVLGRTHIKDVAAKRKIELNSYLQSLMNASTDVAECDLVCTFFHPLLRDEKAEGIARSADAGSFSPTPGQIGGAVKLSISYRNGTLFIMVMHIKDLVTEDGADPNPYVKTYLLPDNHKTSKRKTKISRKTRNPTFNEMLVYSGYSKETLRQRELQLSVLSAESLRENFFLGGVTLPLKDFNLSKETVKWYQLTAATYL
Sequence of recombinant cyclin C–CDK19 (Q9BWU1 whole entry): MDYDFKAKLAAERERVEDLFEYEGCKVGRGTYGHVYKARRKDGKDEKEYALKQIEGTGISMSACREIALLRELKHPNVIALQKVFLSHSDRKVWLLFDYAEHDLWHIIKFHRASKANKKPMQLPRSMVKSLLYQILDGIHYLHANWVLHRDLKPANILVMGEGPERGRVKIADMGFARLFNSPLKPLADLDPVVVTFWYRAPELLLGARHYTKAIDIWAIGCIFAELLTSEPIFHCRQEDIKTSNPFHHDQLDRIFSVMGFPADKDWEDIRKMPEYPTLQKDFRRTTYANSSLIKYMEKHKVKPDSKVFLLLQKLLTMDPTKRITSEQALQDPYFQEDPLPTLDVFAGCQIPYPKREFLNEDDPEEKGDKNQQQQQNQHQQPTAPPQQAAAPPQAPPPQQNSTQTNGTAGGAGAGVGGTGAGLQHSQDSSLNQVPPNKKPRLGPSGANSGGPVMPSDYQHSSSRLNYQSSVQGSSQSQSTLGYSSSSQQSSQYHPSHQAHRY
Sequence of recombinant cyclin C–CDK19 (P24863 whole entry partner): as the sequence (P24863 whole entry partner) above
Sequence of human cyclin C–CDK8 complex (P49336 whole entry, the tested form may be a part): as the sequence (P49336 whole entry) above
Sequence of human cyclin C–CDK8 complex (P24863 whole entry partner, the tested form may be a part): as the sequence (P24863 whole entry partner) above
Sequence of PI3KCG (P48736 whole entry): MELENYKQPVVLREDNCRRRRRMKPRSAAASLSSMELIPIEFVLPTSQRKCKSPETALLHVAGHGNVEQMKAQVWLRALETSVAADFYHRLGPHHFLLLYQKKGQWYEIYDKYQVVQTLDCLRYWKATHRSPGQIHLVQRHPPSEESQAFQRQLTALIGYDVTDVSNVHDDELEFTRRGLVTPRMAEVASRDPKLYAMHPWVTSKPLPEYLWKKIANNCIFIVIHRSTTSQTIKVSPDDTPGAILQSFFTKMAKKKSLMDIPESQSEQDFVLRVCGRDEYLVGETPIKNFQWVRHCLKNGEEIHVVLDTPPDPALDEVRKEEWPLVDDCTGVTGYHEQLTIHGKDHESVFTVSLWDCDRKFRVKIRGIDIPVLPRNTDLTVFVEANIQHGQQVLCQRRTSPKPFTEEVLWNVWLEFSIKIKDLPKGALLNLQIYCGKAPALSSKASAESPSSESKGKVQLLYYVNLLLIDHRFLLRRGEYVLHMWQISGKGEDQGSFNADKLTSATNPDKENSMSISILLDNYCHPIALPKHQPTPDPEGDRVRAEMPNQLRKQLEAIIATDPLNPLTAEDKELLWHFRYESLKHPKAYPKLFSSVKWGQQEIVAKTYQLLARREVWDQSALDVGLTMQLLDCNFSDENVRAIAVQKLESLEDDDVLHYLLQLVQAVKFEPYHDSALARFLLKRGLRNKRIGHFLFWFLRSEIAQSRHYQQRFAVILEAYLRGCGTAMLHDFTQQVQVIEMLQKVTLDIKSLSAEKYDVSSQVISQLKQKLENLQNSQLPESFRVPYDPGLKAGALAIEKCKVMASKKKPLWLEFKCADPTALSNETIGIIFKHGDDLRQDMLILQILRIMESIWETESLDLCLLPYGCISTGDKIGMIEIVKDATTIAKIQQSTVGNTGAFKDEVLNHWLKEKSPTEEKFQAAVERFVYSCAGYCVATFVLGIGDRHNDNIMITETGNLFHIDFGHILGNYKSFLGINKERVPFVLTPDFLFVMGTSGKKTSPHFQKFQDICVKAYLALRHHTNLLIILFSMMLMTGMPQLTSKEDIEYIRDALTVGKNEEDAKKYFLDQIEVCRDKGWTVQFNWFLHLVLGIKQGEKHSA

Row | SMILES | IL-10 upregulation in Ccnc Δ/Δ BMDCs [4] | IL-10 production [4] | IL-10 upregulation in Ccnc f/f BMDCs [4] | Il10 mRNA levels (Il10 mRNA) | IL-10 production [6] | NF-κB reporter activation (NF-κB) | STAT1–STAT2 reporter activity (STAT1–STAT2) | other results
1 | CC1CCc2nc(N)c(C#N)c(-c3cccnc3)c2C1 (stereo not drawn) [BRD6989] | failed to upregulate IL-10 | greater fold-increase in IL-10 production | remained intact | sustained increase beginning at 4 h and extending to 24 h | upregulated IL-10 | suppressed NF-κB activation | suppressed induction of STAT1–STAT2 activity | pIC50 [1]: < 4.52; pIC50 [2]: ~6.70; kinase profiling hit, PI3KC2A (PI3KC2A): secondary targets; cell viability ([3]; 48 h pretreatment, zymosan A 18 h): modestly reducing cell viability; production of IL-1β ([3]; zymosan A): largely unchanged; production of IL-12p40 ([3]; zymosan A): largely unchanged; production of TNFα ([3]; zymosan A): largely unchanged; zymosan A–induced release of IL-6 ([3]; zymosan A): suppressed; IL-10 production [5]: increased IL-10 production; kinase profiling hit, PI3KCG (PI3KCG): secondary targets; IFNγ-induced phosphorylation of STAT1 at Ser727 (STAT1): inhibited; JAK-mediated phosphorylation of STAT1 Tyr701 (STAT1): did not affect; pIC50 [7]: ~6.30
2 | Cn1ncc2cc(-c3cnc(N)c(Cl)c3N3CCC4(CCNC4=O)CC3)ccc21 [CCT251921] |  | recapitulated the IL-10 potentiating activity of BRD6989 |  |  | recapitulated the IL-10 potentiating activity of BRD6989 |  |  | 
3 | COc1ccc(N(C(=O)Nc2c(C)cccc2C)c2cc(Nc3ccc(N4CCN(C)CC4)cc3)ncn2)c(OC)c1 [HG-9-91-01, reference compound] |  |  |  | elevated Il10 mRNA during the first 2 h |  |  |  | 
4 | CN(C)C/C=C/C(=O)Nc1ccc(C(=O)Nc2cccc(Nc3ncc(Cl)c(-c4c[nH]c5ccccc45)n3)c2)cc1 [THZ-1] |  | not enhanced |  |  |  |  |  | 
5 | CN(C)[C@H]1C[C@@]23CC[C@@]4(O2)C(=CC[C@]2(C)C(c5ccc6ccncc6c5)=CC[C@H]24)C=C3[C@@H](O)[C@@H]1O [dCA, Δ^16-cortistatin A] | failed to upregulate IL-10 | recapitulated the IL-10 potentiating activity of BRD6989 | remained intact |  | recapitulated the IL-10 potentiating activity of BRD6989 | suppressed NF-κB activation | suppressed induction of STAT1–STAT2 activity | c-Jun Ser243 phosphorylation by recombinant cyclin C–CDK8 [8]: concentration-dependent suppression; activating phosphorylation of c-Jun on Ser63 (c-Jun): only moderately delayed; phosphorylation of c-Jun Ser243 (c-Jun): dramatically reduced phosphorylation
